Experimental data reported in publication PMC3962999 (The Biochemical journal, 2011).
pKd: −log10 of the molar value. Where “and” joins values, the source holds several entries; their conditions need not be identical. Equal entries are not always repeated. Where two headings read alike, the source gives them in different places.

What was measured:
[1] = biological target: T1, phosphatase-like domain of PPIP5K1 (PBD1) (Homo sapiens, UniProt Q6PFW1); assay: Phosphatase assay with phosphatase-like domain of PPIP5K1; format: biochemical; conditions: for hydrolysis of inositol phosphate: up to 15 h at 37 °C, trace 3H-labelled material (InsP6 also 1 μM)
T1 sequence (Q6PFW1 382-917): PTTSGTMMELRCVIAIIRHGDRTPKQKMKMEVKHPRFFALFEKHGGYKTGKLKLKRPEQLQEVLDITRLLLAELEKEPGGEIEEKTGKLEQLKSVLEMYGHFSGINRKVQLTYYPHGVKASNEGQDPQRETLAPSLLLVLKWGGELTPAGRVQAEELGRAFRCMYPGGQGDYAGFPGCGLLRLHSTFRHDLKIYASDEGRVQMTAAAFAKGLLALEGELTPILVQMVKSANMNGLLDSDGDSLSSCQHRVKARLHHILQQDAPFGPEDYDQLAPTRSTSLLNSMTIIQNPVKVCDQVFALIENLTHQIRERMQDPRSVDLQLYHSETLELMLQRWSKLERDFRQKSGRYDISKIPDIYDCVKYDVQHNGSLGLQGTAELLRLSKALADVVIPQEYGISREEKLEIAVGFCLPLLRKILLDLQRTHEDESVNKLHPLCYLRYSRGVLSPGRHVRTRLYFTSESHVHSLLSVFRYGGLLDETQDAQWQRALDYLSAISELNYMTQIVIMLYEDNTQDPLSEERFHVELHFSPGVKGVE
How it was run: (§1)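 Enzyme and 50 mM p-nitrophenyl phosphate were incubated at 37 °C in EDTA-free phosphatase buffer: 5 mM Hepes pH 7.2, 100 mM KCl, 2 mM MgCl₂, 0.5 mg/ml BSA. Reactions were stopped with 1 M NaOH, and p-nitrophenol accumulation was read as absorbance. Phosphatase-like domains were His-tagged constructs made in E. coli with pGro7 chaperones, purified by Ni-NTA then SP cation exchange. hMIPP was recombinant.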

[2] = biological target: T2, phosphatase-like domain of PPIP5K2 (PBD2) (Homo sapiens, UniProt O43314); assay: Phosphatase assay with phosphatase-like domain of PPIP5K2; format: biochemical; conditions: for hydrolysis of inositol phosphate: results not shown
T2 sequence (O43314 371-901 isoform O43314-2): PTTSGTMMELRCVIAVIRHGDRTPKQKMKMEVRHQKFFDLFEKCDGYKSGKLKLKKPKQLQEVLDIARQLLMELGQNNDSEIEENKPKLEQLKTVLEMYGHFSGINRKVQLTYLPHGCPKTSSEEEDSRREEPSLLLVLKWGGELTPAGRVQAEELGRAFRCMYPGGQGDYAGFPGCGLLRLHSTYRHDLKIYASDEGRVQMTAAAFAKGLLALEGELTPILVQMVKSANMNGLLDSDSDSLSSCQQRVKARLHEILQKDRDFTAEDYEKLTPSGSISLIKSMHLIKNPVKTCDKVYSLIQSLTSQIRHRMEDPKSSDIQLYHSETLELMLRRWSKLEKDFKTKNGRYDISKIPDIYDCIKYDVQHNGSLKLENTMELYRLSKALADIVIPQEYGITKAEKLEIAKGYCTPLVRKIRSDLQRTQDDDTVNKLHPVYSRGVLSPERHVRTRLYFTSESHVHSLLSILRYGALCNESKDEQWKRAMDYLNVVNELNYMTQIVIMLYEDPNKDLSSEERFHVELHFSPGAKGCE
How it was run: as §1

[3] = biological target: T3, PPIP5K1 kinase domain (Homo sapiens, UniProt Q6PFW1); conditions: cited from earlier work
T3 sequence (Q6PFW1 1-387 limits assumed): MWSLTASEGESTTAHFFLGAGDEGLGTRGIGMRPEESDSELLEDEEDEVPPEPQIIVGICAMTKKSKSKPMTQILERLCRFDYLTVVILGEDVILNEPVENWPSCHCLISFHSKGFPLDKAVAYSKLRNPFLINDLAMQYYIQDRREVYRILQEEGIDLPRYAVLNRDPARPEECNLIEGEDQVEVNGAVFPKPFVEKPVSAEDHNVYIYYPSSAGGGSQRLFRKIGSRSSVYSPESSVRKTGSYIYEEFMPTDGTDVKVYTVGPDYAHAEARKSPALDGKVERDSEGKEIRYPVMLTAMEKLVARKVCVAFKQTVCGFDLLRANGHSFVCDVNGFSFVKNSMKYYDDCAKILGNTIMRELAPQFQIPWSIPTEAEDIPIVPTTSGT

[4] = test system: full-length recombinant human PPIP5K1; conditions: in vitro; cited from earlier work
[5] = biological target: T3, PPIP5K1 kinase domain; assay: Kinase assay with PPIP5K1 kinase domain; format: biochemical; conditions: ratio of kcat/Km, this study
[6] = biological target: T4, PBD2 (Homo sapiens, UniProt O43314); assay: PEG precipitation [3H]InsP6 binding assay
T4 sequence (O43314 371-901 isoform O43314-2): T2 sequence (O43314 371-901 isoform O43314-2)
How it was run: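 PBD2 (32 μg) was incubated 20 min at 4 °C in 25 mM Hepes pH 7.2 containing 5 mg/ml γ-globulin, 100 mM KCl, 1 mM EDTA and 1 mM DTT. Each tube held ~15000 d.p.m. [³H]InsP₆ plus increasing unlabelled InsP₆ or C₈-PtdIns(3,4,5)P₃. Ice-cold 30 % PEG was added, samples were held 10 min at 0–4 °C and centrifuged at 10 000 g. Washed pellets were counted, and Kd and Bmax came from the saturation binding plot.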

[7] = test system: NIH 3T3 cells; assay: Confocal immunofluorescence of FLAG-PPIP5K1 translocation to the plasma membrane; format: cell-based
How it was run: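 NIH 3T3 cells on glass-bottom dishes were transfected 24 h after seeding with full-length FLAG-tagged human PPIP5K1 (Lipofectamine 2000). The next day they were serum-starved 3 h, then given PDGF. Cells were fixed in 3 % paraformaldehyde/4 % sucrose (15 min, 23 °C), permeabilized with 0.2 % Triton X-100, and blocked. Staining used anti-FLAG (2 h, 37 °C), Alexa 488 secondary and DAPI. Confocal ×63 line intensity profiles gave plasma membrane/cytoplasm pixel intensity ratios.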

[8] = biological target: T5, PBD2 (PPIP5K2) (Homo sapiens, UniProt O43314); assay: SPR equilibrium binding to immobilized lipid vesicles, PBD2; conditions: for binding to PBD2: SPR, in words
T5 sequence (O43314 371-901 isoform O43314-2): T2 sequence (O43314 371-901 isoform O43314-2)
How it was run: (§2)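 Large unilamellar vesicles (PtdCho/PtdE/test phosphoinositide 77:20:3) were captured on an L1 chip to 5000 RU. Signals were corrected against phosphoinositide-free vesicles. Kd came from nonlinear fitting of Req = Rmax/(1+Kd/C). Concentrations were: GRP-1 PH domain 2.5–125 nM; PBD1 on PtdIns(3,4,5)P₃ 5–150 nM; bisphosphate vesicles 75–1900 nM.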

[9] = biological target: T6, PBD1 (PPIP5K1) (Homo sapiens, UniProt Q6PFW1); assay: SPR equilibrium binding to immobilized lipid vesicles, PBD1; conditions: for binding to PBD1: SPR, in words
T6 sequence (Q6PFW1 382-917): T1 sequence (Q6PFW1 382-917)
How it was run: as §2

[10] = biological target: T7, GRP-1 PH domain (Mus musculus, UniProt O08967); conditions: read-out: Kd, values published by others; same technique; cited from earlier work
T7 sequence (O08967 264-380 limits assumed): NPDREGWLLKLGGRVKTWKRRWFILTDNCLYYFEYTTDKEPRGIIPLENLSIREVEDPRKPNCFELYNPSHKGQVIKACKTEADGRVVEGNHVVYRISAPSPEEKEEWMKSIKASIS

[11] = biological target: T7, GRP-1 PH domain; assay: SPR equilibrium binding to immobilized lipid vesicles, GRP-1 PH domain
How it was run: as §2

[12] = biological target: T8, hMIPP (Homo sapiens, UniProt Q9UNW1); assay: Hydrolysis of p-nitrophenyl phosphate by hMIPP; format: biochemical; conditions: 50 mM p-nitrophenyl phosphate, 90 ug hMIPP
T8 sequence (Q9UNW1 31-487): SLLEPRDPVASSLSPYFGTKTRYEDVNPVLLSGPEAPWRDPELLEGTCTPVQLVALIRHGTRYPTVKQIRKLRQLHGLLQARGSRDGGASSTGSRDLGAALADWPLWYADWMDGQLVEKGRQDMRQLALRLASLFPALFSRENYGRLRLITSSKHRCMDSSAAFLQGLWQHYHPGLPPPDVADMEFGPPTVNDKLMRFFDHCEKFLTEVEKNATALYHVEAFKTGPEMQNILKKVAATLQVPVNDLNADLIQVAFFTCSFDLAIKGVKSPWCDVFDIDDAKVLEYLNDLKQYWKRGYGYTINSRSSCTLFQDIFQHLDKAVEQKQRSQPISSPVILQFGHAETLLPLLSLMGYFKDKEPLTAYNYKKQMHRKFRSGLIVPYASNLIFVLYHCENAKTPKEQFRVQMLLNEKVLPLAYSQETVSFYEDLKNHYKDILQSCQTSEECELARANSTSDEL
How it was run: as §1

[13] = Stability of InsP8 through acid-quench, neutralization and HPLC; format: physicochemical; conditions: HPLC-purified [3H]InsP8

## O=P(O)(O)OC1[C@@H](OP(=O)(O)O)[C@@H](OP(=O)(O)O)C(OP(=O)(O)OP(=O)(O)O)[C@H](OP(=O)(O)O)[C@H]1OP(=O)(O)O (some centres unmarked) [1/3-PP-InsP5]
[1]
  hydrolysis of inositol phosphate: none of these polyphosphates were hydrolysed
[2]
  hydrolysis of inositol phosphate: Identical results

## O=P(O)(O)OC1[C@@H](OP(=O)(O)O)[C@H](OP(=O)(O)O)C(OP(=O)(O)OP(=O)(O)O)[C@H](OP(=O)(O)O)[C@H]1OP(=O)(O)O (some centres unmarked) [5-PP-InsP5]
[3]
  catalytic specificity for 5-PP-InsP5 relative to InsP6: 2.5 fold
[4]
  dephosphorylation by full-length PPIP5K1: does not de-phosphorylate
[5]
  catalytic preference for 5-PP-InsP5 over InsP6: 80 fold
[1]
  hydrolysis of inositol phosphate: none of these polyphosphates were hydrolysed
[2]
  hydrolysis of inositol phosphate: Identical results

## CCCCCCCC(=O)OC[C@H](COP(=O)(O)OC1[C@H](O)[C@H](OP(=O)(O)O)C(OP(=O)(O)O)[C@H](OP(=O)(O)O)[C@H]1O)OC(=O)CCCCCCC (some centres unmarked) [C8 soluble analogue of PtdIns(3,4,5)P3, C8-PtdIns(3,4,5)P3, reference compound]
[6]; PEG-precipitation assay
  potency relative to InsP6 at displacing [3H]InsP6: 2- to 3 fold
[1]; PBD1 35 μg/ml, 24 h at 37 °C, 1 mM lipid
  hydrolysis of the lipid (phosphate release): unable to detect any hydrolysis

## O=P(O)(O)OC1[C@@H](OP(=O)(O)O)[C@H](OP(=O)(O)O)C(O)[C@H](OP(=O)(O)O)[C@H]1OP(=O)(O)O (some centres unmarked) [Ins(1,3,4,5,6)P5]
[4]
  dephosphorylation by full-length PPIP5K1: does not de-phosphorylate

## O=P(O)(O)O[C@H]1[C@H](OP(=O)(O)O)[C@@H](OP(=O)(O)O)[C@H](OP(=O)(O)O)[C@@H](OP(=O)(O)O)[C@H]1OP(=O)(O)O [InsP6]
[4]
  dephosphorylation by full-length PPIP5K1: does not de-phosphorylate
[6]; InsP6 binding to PBD2
  Bmax: 0.6 mol/mol of protein
[6]; saturation binding plot, 4 °C
  pKd: 6.22 and 6.24
[1]
  hydrolysis of inositol phosphate: none of these polyphosphates were hydrolysed
[2]
  hydrolysis of inositol phosphate: Identical results

## O=c1cc(N2CCOCC2)oc2c(-c3ccccc3)cccc12 [LY294002, reference compound]
[7]; 15 min pre-treatment with 100 μM LY294002 before 50 ng/ml PDGF for 5 min
  PDGF-induced translocation of PPIP5K1: largely prevented

## CCCCC/C=C\C/C=C\C/C=C\C/C=C\CCCC(=O)O[C@H](COC(=O)CCCCCCCCCCCCCCCCC)COP(=O)(O)O[C@H]1[C@H](O)[C@@H](OP(=O)(O)O)[C@H](OP(=O)(O)O)[C@@H](OP(=O)(O)O)[C@H]1O [PtdIns(3,4,5)P3]
[8]
  pKd: 6.15
[9]
  pKd: 7.02
[10]
  pKd: 6.77 to 7.55
[11]
  pKd: 7.23

## O=P(O)(O)OC1C(OP(=O)(O)O)C(OP(=O)(O)OP(=O)(O)O)C(OP(=O)(O)O)C(OP(=O)(O)OP(=O)(O)O)C1OP(=O)(O)O (centres unmarked) [[PP]2-InsP4, 1/3,5-[PP]2-InsP4]
[4]
  dephosphorylation by full-length PPIP5K1: does not de-phosphorylate
[1]
  hydrolysis of inositol phosphate: none of these polyphosphates were hydrolysed
[2]
  hydrolysis of inositol phosphate: Identical results

## O=[N+]([O-])c1ccc(OP(=O)(O)O)cc1 [p-nitrophenyl phosphate, reference compound]
[12]
  rate of p-nitrophenyl phosphate hydrolysis: approx. 10 nM/mg of protein per min
[1]; 50 mM p-nitrophenyl phosphate, 90 μg PBD1
  hydrolysis of p-nitrophenyl phosphate: no activity
[2]; 50 mM p-nitrophenyl phosphate, 90 μg PBD2
  hydrolysis of p-nitrophenyl phosphate: no activity

## InsP8
[13]
  dephosphorylation after acid-quench, neutralization and HPLC: did not detect any dephosphorylation
  recovery after acid-quench, neutralization and HPLC: > 85%
[1]
  hydrolysis of inositol phosphate: none of these polyphosphates were hydrolysed
[2]
  hydrolysis of inositol phosphate: Identical results

## PDGF
[7]; 50 ng/ml PDGF, 5 min
  proportion of PPIP5K1 at the plasma membrane: significant increase

## Ptd3P
[8]
  binding to PBD2: did not bind
[9]
  binding to PBD1: did not bind

## Ptd4P
[8]
  binding to PBD2: did not bind
[9]
  binding to PBD1: did not bind

## Ptd5P
[8]
  binding to PBD2: did not bind
[9]
  binding to PBD1: did not bind

## PtdIns(3,4)P2
[9]; PBD1
  affinity relative to PtdIns(3,4,5)P3 (fold lower): approx. 6 fold
[9]
  binding to PBD1: significantly weaker ligands

## PtdIns(3,5)P2
[8]
  binding to PBD2: did not bind
[9]
  binding to PBD1: no significant binding
